According to paper PMC12634867 (Neoplasia (New York, N.Y.), 2025):
Like-named read-outs stand apart in the source and are kept apart here.

How the values were obtained:
[1] = plasma pharmacokinetics of single oral AZD5438 dosing in mice; type: in vivo; details: CBA, mouse, 37.5 mg/kg
[2] = clinical phase I tolerability, cancer patients; type: in vivo, human
CBA/CaJ mice [3] = assay: multi-cycle cisplatin ototoxicity mouse model, ABR; type: in vivo
CBA/CaJ mice [4] = assay: multi-cycle cisplatin ototoxicity mouse model, DPOAE; type: in vivo; details: any combination group
CBA/CaJ mice [5] = assay: multi-cycle cisplatin ototoxicity mouse model, hair cell counts; type: in vivo
CBA/CaJ mice [6] = assay: multi-cycle cisplatin ototoxicity mouse model, survival and general condition; type: in vivo
NCCIT cells = assay: NCCIT cell confluence; type: cell-based, human; details: for IC50: read-out: IC50, NCCIT cells
JKT1 cells = assay: MTT cell viability, JKT1; type: cell-based; details: ∼0.02-100 μM AZD5438 together with cisplatin, 24 h MTT
SEM-1 cells = assay: MTT cell viability, SEM-1; type: cell-based; details: ∼0.02-100 μM AZD5438 together with cisplatin, 24 h MTT
[7] = test system: NCCIT tumor-bearing SCID mice; assay: NCCIT xenograft mouse model; type: in vivo
How it was run: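 Male SCID mice aged 12 wk were implanted s.c. with 1 × 10⁷ NCCIT cells in 1:1 Matrigel. At mean tumor size ~100 mm³, they were randomized into four groups (n = 10). […] Oral test compound or vehicle (10% DMSO/5% Tween-80/40% PEG-300/45% saline) was given b.i.d. on days 1–3. Cycles lasted 7 days, three in all. Caliper volumes normalized to baseline; two-way ANOVA with Tukey.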

cochlear explants = details: read-out: EC50 in cochlear explants; protection against cisplatin; cited from earlier work
cyclin E/CDK2 = details: read-out: in vitro IC50 against cyclin E/CDK2; cited from earlier work
cyclin B1/CDK1 = details: read-out: in vitro IC50 against cyclin B1/CDK1; cited from earlier work
cyclin D1/CDK4 = details: read-out: in vitro IC50 against cyclin D1/CDK4; cited from earlier work
[8] = cited from earlier work
[9] = single dose, healthy male volunteers; cited from earlier work
[10] = cited from earlier work; remark: listed apart in the source
[11] = test system: IMR-32, SH-SY5Y, SKN-AS, SHP-77, H115, A549, Kelly, JKT1, NCCIT; details: neuroblastoma, lung and testicular origins; cited from earlier work
FVB mice = details: cited from earlier work
[12] = test system: noise-induced hearing loss (NIHL) model; details: cited from earlier work
mice = details: cited from earlier work
phosphorylated Rb = details: cited from earlier work
cyclin A/CDK2 = details: read-out: in vitro IC50 against cyclin A/CDK2; cited from earlier work
CBA/CaJ model = CBA/CaJ model and retrospective human study; cited from earlier work

Compound: Cc1ncc(-c2ccnc(Nc3ccc(S(C)(=O)=O)cc3)n2)n1C(C)C [AZD5438]
- Cmax [1]: 1470 ± 916 ng/mL
- concentration at 2 h [1]: 621 ± 305 ng/mL
- concentration at 3 h [1]: 510 ± 135 ng/mL
- estimated MTD ([2]; cancer patients, four times daily (QID), conjectured from NTDs): 20 to 90 mg
- human equivalent (tolerated) mouse dose ([2]; extrapolated from tolerated Cmax): ≤ 9.4 mg/kg
- Cmax ([2]; human, plasma, oral): < 300 ng/mL
- ABR wave 1 amplitudes, protection vs cisplatin only (CBA/CaJ mice [3]; any combination group): no significant protection
- ABR wave 1 latency, improvement vs cisplatin only (CBA/CaJ mice [3]; combination groups, all levels at 8 and 16 kHz): did not reveal significant improvements
- DPOAE amplitudes input and output analysis, protection vs cisplatin only (CBA/CaJ mice [4]): no significant protection
- DPOAE thresholds and amplitudes, protection vs cisplatin only (CBA/CaJ mice [4]): no significant protection
- reduction of cisplatin-induced outer hair cell loss (CBA/CaJ mice [5]; AZD5438 co-treated groups, 32 kHz region): did not significantly reduce cisplatin-induced outer hair cell loss
- inner hair cell loss (CBA/CaJ mice [5]; all groups): none of the groups caused any inner hair cell loss
- adverse effects based on body weight or behavior (CBA/CaJ mice [6]; co-treated animals (Fig. 2, Fig. 3)): no significant adverse effects
- mortality during the entire experiments (CBA/CaJ mice [6]; multi-cycle cisplatin + AZD5438 b.i.d.): Only a few mice mostly in the cisplatin + 37.5 mg/kg AZD5438 group died
- IC50 (NCCIT cells; Homo sapiens, NCCIT, 40 h): 1380 nM
- cell death of combination vs either drug alone (NCCIT cells; cisplatin 5 μM + AZD5438 3 μM, 40 h): significantly higher cell death
- interference with cisplatin tumor cell loss, JKT1 (JKT1 cells): no substantial interferences
- interference with cisplatin tumor cell loss, SEM-1 (SEM-1 cells): no substantial interferences
- tumor volume, cisplatin + AZD5438 vs cisplatin only ([7]; 9.4 mg/kg b.i.d. oral + cisplatin 3 mg/kg): no significant differences
- tumor volume ([7]; AZD5438 only, 9.4 mg/kg b.i.d. oral, vs vehicle): increased at similar rates
- body weight ([7]; cisplatin + AZD5438 vs cisplatin only): trend of body weight loss more than the cisplatin only group, although insignificantly
- survival ([7]; combination group and AZD5438 only group, 9.4 mg/kg b.i.d.): several deaths occurred
- EC50 (cochlear explants): 5 nM
- IC50 (cyclin E/CDK2): 6 nM
- IC50 (cyclin B1/CDK1): 16 nM
- IC50 (cyclin D1/CDK4): 450 nM
- dose-dependent linear Cmax values ([8]; oral, animal and human studies): 5 to 1,000 ng/mL
- Tmax ([8]; plasma, single oral dose): 30 to 180 min
- maximum tolerated dose (MTD) [9]: 80 mg
- well tolerated dose ([10]; cancer patient cohort, QID one day weekly): ≤ 90 mg
- non-tolerated dose (NTD) ([10]; cancer patients, four times (QID) for one day per week): > 90 mg
- non-tolerated dose (NTD) ([10]; cancer patients, four times daily for at least 14 and 28 consecutive days): 40 mg
- adverse events ([10]; continuous dosing, 40 mg QID, cancer patients): gastrointestinal in origin, including profound anorexia and fatigue in some patients, accompanied by nausea and vomiting
- interference with cisplatin's tumor killing in nine cancer cell lines [11]: does not interfere
- protection against CIHL (FVB mice; oral 75 mg/kg once daily for three days): significantly protected against CIHL at 32 kHz
- cisplatin-induced hearing loss (ABR thresholds at 32 kHz) (FVB mice; transtympanic 50 µM, one hour before and 24 h after cisplatin): significantly attenuated cisplatin-induced hearing loss
- protection in NIHL model, co-treatment with dabrafenib ([12]; AZD5438 and dabrafenib, preservation at 8, 16 and 32 kHz): enhanced protection
- auditory thresholds in NIHL model ([12]; oral 75 mg/kg): improved auditory thresholds at 8 and 16 kHz
- cisplatin-induced nephrotoxicity (mice): protected against cisplatin-induced nephrotoxicity
- time after administration within which phosphorylated Rb was modulated (phosphorylated Rb): 1 to 3 h
- IC50 (cyclin A/CDK2): 45 nM

Compound: CC(C)c1c(C(=O)Nc2ccccc2)c(-c2ccccc2)c(-c2ccc(F)cc2)n1CC[C@@H](O)C[C@@H](O)CC(=O)O [atorvastatin]
- auditory protection (CBA/CaJ model): 5–8 dB

Compound: N.N.[Cl][Pt][Cl] [cisplatin, cis-diamminedichloroplatinum (II)]
- IC50 (NCCIT cells; single agent, confluency over 40 h): 9000 nM
- tumor volume ([7]; cisplatin only, 3 mg/kg, two days per week): completely obliterated the tumor volumes
- auditory threshold elevations (FVB mice; single IP cisplatin 30 mg/kg, 8, 16 and 32 kHz): 5–20 dB
